One data set has as its system NIH-3T3 cells. Put plainly: MTT cytotoxicity assay in non-cancerous NIH-3T3 cells. The class given is cell-based, mouse. Particulars: for IC50: Mus musculus; for cytotoxic effect on non-cancerous NIH-3T3 cells (in words): NIH-3T3 mouse embryonic fibroblast, treatment up to 48 h. An outline of the steps: (§1)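 Cells (A549 or NIH-3T3) were seeded at 5 × 10^3 per well and grown 24 h at 37 °C, 5% CO2, then given increasing concentrations for 24 h and 48 h. DMSO/medium served as negative control and cisplatin as standard. MTT (5 mg mL−1 stock) was added for 4 h at 37 °C, formazan was dissolved in DMSO, and A595 was read. Triplicate means were used; IC50 came from dose–response inhibition curves.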

Data set [1] relates to A549 cells. In words: AO/EB and Hoechst 33258 staining assay. Particulars: A549 cells treated at respective IC50 concentration, 24 h and 48 h. It counts as cell-based, human. The method, boiled down:
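A549 cells were seeded at 5 × 10^4 per well and grown 24 h at 37 °C, 5% CO2, then exposed at the respective IC50 concentration for 24 h and 48 h, alongside untreated and cisplatin controls. Staining used either AO/EB solution (100 μg per mL each) or Hoechst 33258 solution (100 μg per mL). Cells were examined and counted by fluorescence microscopy within 20 min.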

The subject of data set [2] is A549 cells. Put plainly: Intracellular ROS generation. The class given is cell-based, human. Particulars: IC50 concentrations, DCFH-DA, 0-24 h. An outline of the steps: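 Cells were seeded at 3.0 × 10^4 cells per mL in 24-well plates for 24 h, then dosed at 24 h IC50 concentrations with added 100 μM H2O2 solution. After 10 μM DCFH-DA solution was added, plates were held 10 min in the dark. DCF fluorescence (ex 488/em 510 nm) was read at 0, 2, 4, 6, 8, 12 and 24 h and expressed as fold change versus untreated control. Triplicates, mean ± SD.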

Data set [3] relates to A549 cells. In words: MTT cytotoxicity assay against the A549 lung cancer cell line. The class given is cell-based, human. Particulars: for cytotoxic activity compared with cisplatin: MTT. An outline of the steps: as §1
In general terms: Tetrazolium dyes change colour on reduction, which living cells bring about.

The mark [4] stands for this setting: NIH3T3, 24 h, read-out: IC50 at 24 h.
[5] abbreviates: NIH3T3, 48 h, read-out: IC50 at 48 h.

“Also recorded” adds a separate entry of the source. Where two headings read alike, the source gives them in different places.

One may read the IC50 as the concentration that inhibits the measured activity by half. Regarding `Cc1cc(C)c(C2CN(C)C3(C(=O)Nc4ccccc43)C2C(=O)c2ccccc2)c(C)c1` (stereo not drawn) [4a, 3′-Benzoyl-4′-mesityl-1′-methylspiro[indoline-3,2′-pyrrolidin]-2-one], the IC50 in the data set on NIH-3T3 cells (setting [4]) was above 100 µM; in the data set with NIH-3T3 cells (setting [5]), 25.4 ± 3.74 µM. Besides, the “apoptosis induction (AO/EB and Hoechst staining)” value (“apoptosis induction” for short) with A549 cells [1] is on record as “apoptosis-inducing capabilities”. Further, the “DCF fluorescent intensity compared with the untreated control group” value in the data set with A549 cells [2] is on record as “Not much difference”.

Turning to `Cc1cc(C)c(C2CN(C)C3(C(=O)Nc4ccccc43)C2C(=O)c2ccc(F)cc2)c(C)c1` (stereo not drawn) [4b, 3′-(4-Fluorobenzoyl)-4′-mesityl-1′-methylspiro[indoline-3,2′-pyrrolidin]-2-one], the IC50 in the data set on NIH-3T3 cells (setting [4]) is above 100 µM; with NIH-3T3 cells (setting [5]), 32.8 ± 5.95 µM. In the data set on A549 cells [2], the “DCF fluorescent intensity compared with the untreated control group” value is given as “Not much difference”.

For the compound `Cc1cc(C)c(C2CN(C)C3(C(=O)Nc4ccccc43)C2C(=O)c2ccc(Cl)cc2)c(C)c1` (stereo not drawn) [4c, 3′-(4-Chlorobenzoyl)-4′-mesityl-1′-methylspiro[indoline-3,2′-pyrrolidin]-2-one], the “cytotoxic activity compared with cisplatin” value with A549 cells [3] is listed as “better activity than cisplatin”. Besides, the IC50 in the data set with NIH-3T3 cells (setting [4]) and in the data set with NIH-3T3 cells (setting [5]) was above 100 µM in each case.

`Cc1cc(C)c(C2CN(C)C3(C(=O)Nc4ccccc43)C2C(=O)c2ccc(Br)cc2)c(C)c1` (stereo not drawn) [4d, 3′-(4-Bromobenzoyl)-4′-mesityl-1′-methylspiro[indoline-3,2′-pyrrolidin]-2-one]: the “cytotoxic activity compared with cisplatin” value in the data set on A549 cells [3] is listed as “better activity than cisplatin”. Besides, the IC50 with NIH-3T3 cells (setting [4]) and with NIH-3T3 cells (setting [5]) was above 100 µM each time.

Take `Cc1ccc(C(=O)C2C(c3c(C)cc(C)cc3C)CN(C)C23C(=O)Nc2ccccc23)cc1` (stereo not drawn) [4e, 4′-Mesityl-1′-methyl-3′-(4-methylbenzoyl)spiro[indoline-3,2′-pyrrolidin]-2-one]: the “cytotoxic activity compared with cisplatin” value with A549 cells [3] is on record as “better activity than cisplatin”. Besides, the IC50 in the data set with NIH-3T3 cells (setting [4]) and in the data set on NIH-3T3 cells (setting [5]) was above 100 µM in each case. Further, the “DCF fluorescent intensity compared with the untreated control group” value in the data set on A549 cells [2] was “Not much difference”.

For the compound `Cc1cc(C)c(C2CN(C)C3(C(=O)Nc4ccccc43)C2C(=O)c2cccc(Cl)c2)c(C)c1` (stereo not drawn) [4f, 3′-(3-Chlorobenzoyl)-4′-mesityl-1′-methylspiro[indoline-3,2′-pyrrolidin]-2-one], in the data set with A549 cells [3] (at 24 and 48 h), the “reduction in cell viability” value is on record as “No substantial reduction in cell viability”. Also, the IC50 in the data set with NIH-3T3 cells (setting [4]) and in the data set with NIH-3T3 cells (setting [5]) was above 100 µM each time.

As for `Cc1cccc(C(=O)C2C(c3c(C)cc(C)cc3C)CN(C)C23C(=O)Nc2ccccc23)c1` (stereo not drawn) [4g, 4′-Mesityl-1′-methyl-3′-(3-methylbenzoyl)spiro[indoline-3,2′-pyrrolidin]-2-one], the results for the IC50 in the data set with NIH-3T3 cells (setting [4]) and in the data set with NIH-3T3 cells (setting [5]) were above 100 µM and 75.3 ± 0.94 µM, respectively. In addition, in the data set with A549 cells [2], the “DCF fluorescent intensity compared with the untreated control group” value is reported as “Not much difference”.

In the case of `Cc1cc(C)c(C2C3CCCN3C3(C(=O)Nc4ccccc43)C2C(=O)c2ccccc2)c(C)c1` (stereo not drawn) [5a, 2′-Benzoyl-1′-mesityl-1′,2′,5′,6′,7′,7a′-hexahydrospiro[indoline-3,3′-pyrrolizin]-2-one], in the data set with A549 cells [3], the “cytotoxic activity compared with cisplatin” value is recorded as “better activity than cisplatin”. For the same compound, the results for the IC50 in the data set on NIH-3T3 cells (setting [4]) and with NIH-3T3 cells (setting [5]) were above 100 µM and 72 ± 4.45 µM, respectively.

In the case of `Cc1cc(C)c(C2C3CCCN3C3(C(=O)Nc4ccccc43)C2C(=O)c2ccc(F)cc2)c(C)c1` (stereo not drawn) [5b, 2′-(4-Fluorobenzoyl)-1′-mesityl-1′,2′,5′,6′,7′,7a′-hexahydrospiro[indoline-3,3′-pyrrolizin]-2-one], the “cytotoxic activity compared with cisplatin” value in the data set on A549 cells [3] is “better activity than cisplatin”. The IC50 was above 100 µM in the data set on NIH-3T3 cells (setting [4]) and 69.9 ± 1.3 µM in the data set on NIH-3T3 cells (setting [5]).

For `Cc1cc(C)c(C2C3CCCN3C3(C(=O)Nc4ccccc43)C2C(=O)c2ccc(Cl)cc2)c(C)c1` (stereo not drawn) [5c, 2′-(4-Chlorobenzoyl)-1′-mesityl-1′,2′,5′,6′,7′,7a′-hexahydrospiro[indoline-3,3′-pyrrolizin]-2-one], the “cytotoxic activity compared with cisplatin” value in the data set with A549 cells [3] is “better activity than cisplatin”. Also, the IC50 in the data set with NIH-3T3 cells (setting [4]) was above 100 µM; in the data set on NIH-3T3 cells (setting [5]), 72.1 ± 0.95 µM. Further, the “DCF fluorescent intensity compared with the untreated control group” value with A549 cells [2] is on record as “Not much difference”.

Turning to `Cc1cc(C)c(C2C3CCCN3C3(C(=O)Nc4ccccc43)C2C(=O)c2ccc(Br)cc2)c(C)c1` (stereo not drawn) [5d, 2′-(4-Bromobenzoyl)-1′-mesityl-1′,2′,5′,6′,7′,7a′-hexahydrospiro[indoline-3,3′-pyrrolizin]-2-one], in the data set with A549 cells [3], the “cytotoxic activity compared with cisplatin” value is on record as “better activity than cisplatin”. In addition, the IC50 with NIH-3T3 cells (setting [4]) is above 100 µM; in the data set on NIH-3T3 cells (setting [5]), 42.9 ± 1.51 µM.

In the case of `Cc1ccc(C(=O)C2C(c3c(C)cc(C)cc3C)C3CCCN3C23C(=O)Nc2ccccc23)cc1` (stereo not drawn) [5e, 1′-Mesityl-2′-(4-methylbenzoyl)-1′,2′,5′,6′,7′,7a′-hexahydrospiro[indoline-3,3′-pyrrolizin]-2-one], the IC50 in the data set on NIH-3T3 cells (setting [4]) and with NIH-3T3 cells (setting [5]) was above 100 µM in each case. Further, the “cytotoxic effect on non-cancerous NIH-3T3 cells (in words)” value in the data set on NIH-3T3 cells is reported as “non-cytotoxic; also recorded: no cytotoxic effects”. In addition, in the data set with A549 cells [1], the “apoptosis induction” value is “higher number of early and late apoptotic cells; also recorded: apoptosis-inducing capabilities”. The “DCF fluorescent intensity compared with the untreated control group” value in the data set with A549 cells [2] was “Not much difference”.

In the case of `Cc1cc(C)c(C2C3CCCN3C3(C(=O)Nc4ccccc43)C2C(=O)c2cccc(Cl)c2)c(C)c1` (stereo not drawn) [5f, 2′-(3-Chlorobenzoyl)-1′-mesityl-1′,2′,5′,6′,7′,7a′-hexahydrospiro[indoline-3,3′-pyrrolizin]-2-one], the “fold higher activity at 48 h than at 24 h” value in the data set on A549 cells [3] (IC50 at 48 h vs 24 h) is given as around 13 fold. Moreover, the IC50 in the data set with NIH-3T3 cells (setting [4]) and with NIH-3T3 cells (setting [5]) was above 100 µM in each case. Also, the “cytotoxic effect on non-cancerous NIH-3T3 cells (in words)” value with NIH-3T3 cells is listed as “non-cytotoxic; also recorded: no cytotoxic effects”. The “apoptosis induction” value with A549 cells [1] is “higher number of early and late apoptotic cells; also recorded: apoptosis-inducing capabilities; also recorded: induces apoptosis”. Besides, the “DCF fluorescent intensity compared with the untreated control group” value in the data set with A549 cells [2] is “Not much difference”.

With `Cc1cccc(C(=O)C2C(c3c(C)cc(C)cc3C)C3CCCN3C23C(=O)Nc2ccccc23)c1` (stereo not drawn) [5g, 1′-Mesityl-2′-(3-methylbenzoyl)-1′,2′,5′,6′,7′,7a′-hexahydrospiro[indoline-3,3′-pyrrolizin]-2-one], the “cytotoxic activity compared with cisplatin” value in the data set on A549 cells [3] is “better activity than cisplatin”. The IC50 in the data set with NIH-3T3 cells (setting [4]) and in the data set with NIH-3T3 cells (setting [5]) was above 100 µM each time.

Regarding `N.N.[Cl][Pt][Cl]` [Cisplatin, cisplatin, reference compound], in the data set with A549 cells [1], the “apoptosis induction” value was “distinct changes as an indication of apoptosis and cell death”.

For the origin of these results see PMC12086819 (RSC Advances, 2025).
